From ChEMBL document CHEMBL1139924, “The structure-activity relationship of the series of non-peptide small antagonists for p56lck SH2 domain” (Bioorg Med Chem, 2007)
Calls of active or inactive are those of the source. The calls are words filed in the database; no cut-off is given here.

test system: not listed separately; assay: Partition coefficient, log P of the compound; assay type: physicochemical; details: octanol/water
How it was run: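 Shake-flask partition. Compound at 1 mM final in 1-octanol/water with an equal volume of 1-octanol/water added, vortexed 30 min. P is the octanol concentration divided by the aqueous concentration. Three independent experiments in duplicate.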

Structure (SMILES) | logP
CCCOC(=O)[C@@H](Cc1ccc(O)c(O)c1)OC(=O)/C=C/c1ccc(O)c(O)c1 | 1.52
COC(=O)[C@@H](Cc1ccc(O)c(O)c1)NC(=O)/C=C/c1ccc(OC)c(O)c1 | 1.37
COC(=O)CCCCCNC(=O)[C@@H](Cc1ccc(O)c(O)c1)OC(=O)/C=C/c1ccc(O)c(O)c1 | 1.68
COC(=O)[C@@H](Cc1ccc(O)c(O)c1)NC(=O)/C=C/c1ccc(O)c(O)c1 | 1.39
COC(=O)[C@@H](Cc1ccc(O)c(O)c1)NC(=O)/C=C/c1ccc(O)c(OC)c1 | 1.31
CCOC(=O)[C@@H](Cc1ccc(O)c(O)c1)OC(=O)/C=C/c1ccc(O)c(O)c1 [ETHYL ROSMARINATE] | 1.5
COC(=O)[C@@H](Cc1ccc(O)c(O)c1)NC(=O)/C=C/c1ccc(OC)c(OC)c1 | 1.52
O=C(CCc1ccc(O)c(O)c1)N[C@H](Cc1ccc(O)c(O)c1)C(=O)O | 0.493
CC(C)(C)OC(=O)[C@@H](Cc1ccc(O)c(O)c1)OC(=O)/C=C/c1ccc(O)c(O)c1 | 2
O=C(/C=C/c1ccc(O)c(O)c1)N[C@H](Cc1ccc(O)c(O)c1)C(=O)O | 0.758
COC(=O)[C@@H](Cc1ccc(OC)c(OC)c1)NC(=O)/C=C/c1ccc(O)c(O)c1 | 1.53
O=C(CCc1ccc(O)c(O)c1)O[C@H](Cc1ccc(O)c(O)c1)C(=O)O | 0.503
O=C(/C=C/c1ccc(O)c(O)c1)O[C@H](Cc1ccc(O)c(O)c1)C(=O)O [ROSMARINIC ACID] | 0.834
COC(=O)[C@@H](Cc1ccc(O)c(O)c1)NC(=O)CCc1ccc(O)c(O)c1 | 0.344
O=C(/C=C/c1ccc(O)c(O)c1)N[C@@H](Cc1ccc(O)c(O)c1)C(=O)O | 0.731
COC(=O)[C@@H](Cc1ccc(O)c(O)c1)NC(=O)Cc1ccc(O)c(O)c1 | 0.138
COC(=O)[C@@H](Cc1ccc(O)c(O)c1)NC(=O)c1ccc(O)c(O)c1 | 0.125
CC(C)OC(=O)[C@@H](Cc1ccc(O)c(O)c1)OC(=O)/C=C/c1ccc(O)c(O)c1 | 1.83
COC(=O)[C@@H](Cc1ccc(O)c(O)c1)OC(=O)/C=C/c1ccc(O)c(O)c1 [METHYL ROSMARINATE] | 1.48

test system: not listed separately; assay: Inhibition of p56lck SH2 domain by ELISA; parameters: species or system Homo sapiens; details: not given
How it was run: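 Competitive ELISA. Compound plus GST-p56lck SH2 fusion (100 ng/ml) incubated 1 h at room temperature, in duplicate wells. Bound protein detected with rabbit anti-GST, then HRP anti-rabbit and TMB, acid-stopped, A450. Ac-pYEEIE control peptide; IC50 reported.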

Structure (SMILES) | IC50 [µM]
CCCOC(=O)[C@@H](Cc1ccc(O)c(O)c1)OC(=O)/C=C/c1ccc(O)c(O)c1 | 145
COC(=O)[C@@H](Cc1ccc(O)c(O)c1)NC(=O)/C=C/c1ccc(OC)c(O)c1 | > 500
COC(=O)CCCCCNC(=O)[C@@H](Cc1ccc(O)c(O)c1)OC(=O)/C=C/c1ccc(O)c(O)c1 | > 500
COC(=O)[C@@H](Cc1ccc(O)c(O)c1)NC(=O)/C=C/c1ccc(O)c(O)c1 | 71
COC(=O)[C@@H](Cc1ccc(O)c(O)c1)NC(=O)/C=C/c1ccc(O)c(OC)c1 | > 500
CCOC(=O)[C@@H](Cc1ccc(O)c(O)c1)OC(=O)/C=C/c1ccc(O)c(O)c1 [ETHYL ROSMARINATE] | 91
COC(=O)[C@@H](Cc1ccc(O)c(O)c1)NC(=O)/C=C/c1ccc(OC)c(OC)c1 | > 500
O=C(CCc1ccc(O)c(O)c1)N[C@H](Cc1ccc(O)c(O)c1)C(=O)O | 13
O=C(O)/C=C/c1ccc(O)c(O)c1 [CAFFEIC ACID] | > 500
CC(C)(C)OC(=O)[C@@H](Cc1ccc(O)c(O)c1)OC(=O)/C=C/c1ccc(O)c(O)c1 | 127
O=C(/C=C/c1ccc(O)c(O)c1)N[C@H](Cc1ccc(O)c(O)c1)C(=O)O | 20
COC(=O)[C@@H](Cc1ccc(OC)c(OC)c1)NC(=O)/C=C/c1ccc(O)c(O)c1 | > 500
O=C(CCc1ccc(O)c(O)c1)O[C@H](Cc1ccc(O)c(O)c1)C(=O)O | 15
O=C(/C=C/c1ccc(O)c(O)c1)O[C@H](Cc1ccc(O)c(O)c1)C(=O)O [ROSMARINIC ACID] | 24
COC(=O)[C@@H](Cc1ccc(O)c(O)c1)NC(=O)CCc1ccc(O)c(O)c1 | 32
O=C(/C=C/c1ccc(O)c(O)c1)N[C@@H](Cc1ccc(O)c(O)c1)C(=O)O | 21
COC(=O)[C@@H](Cc1ccc(O)c(O)c1)NC(=O)Cc1ccc(O)c(O)c1 | 21
NC(Cc1ccc(O)c(O)c1)C(=O)O (racemic) | > 500
COC(=O)[C@@H](Cc1ccc(O)c(O)c1)NC(=O)c1ccc(O)c(O)c1 | 19
CC(C)OC(=O)[C@@H](Cc1ccc(O)c(O)c1)OC(=O)/C=C/c1ccc(O)c(O)c1 | 110
COC(=O)[C@@H](Cc1ccc(O)c(O)c1)OC(=O)/C=C/c1ccc(O)c(O)c1 [METHYL ROSMARINATE] | 80

test system: Jurkat; assay: Inhibition of Jurkat cell activation assessed as blocking of T-cell antigen receptor-induced IL-2 expression at 10 uM by luciferase assay; assay type: functional; details: Homo sapiens
How it was run: (§1)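 Jurkat T cells (2 × 10⁶) transfected with 2 µg IL-2-luciferase reporter by lipofection. Compounds added 2 h before activation and kept present throughout 16 h stimulation with plate-coated anti-CD3 mAb (5 µg/ml, UCHT1) or […] plus ionomycin (0.5 µg/ml). Cells then washed, lysed and read for luciferase by luminometry. Three independent experiments in duplicate. Cyclosporin A positive control.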

Structure (SMILES) | inhibition at 10 µM [%]
CCCOC(=O)[C@@H](Cc1ccc(O)c(O)c1)OC(=O)/C=C/c1ccc(O)c(O)c1 | 87.5
COC(=O)[C@@H](Cc1ccc(O)c(O)c1)NC(=O)/C=C/c1ccc(OC)c(O)c1 | 5.4
COC(=O)CCCCCNC(=O)[C@@H](Cc1ccc(O)c(O)c1)OC(=O)/C=C/c1ccc(O)c(O)c1 | 29.4
COC(=O)[C@@H](Cc1ccc(O)c(O)c1)NC(=O)/C=C/c1ccc(O)c(O)c1 | 61.6
COC(=O)[C@@H](Cc1ccc(O)c(O)c1)NC(=O)/C=C/c1ccc(O)c(OC)c1 | 2.2
CCOC(=O)[C@@H](Cc1ccc(O)c(O)c1)OC(=O)/C=C/c1ccc(O)c(O)c1 [ETHYL ROSMARINATE] | 22.7
COC(=O)[C@@H](Cc1ccc(O)c(O)c1)NC(=O)/C=C/c1ccc(OC)c(OC)c1 | 3.5
O=C(CCc1ccc(O)c(O)c1)N[C@H](Cc1ccc(O)c(O)c1)C(=O)O | 0
O=C(O)/C=C/c1ccc(O)c(O)c1 [CAFFEIC ACID] | 2
CC(C)(C)OC(=O)[C@@H](Cc1ccc(O)c(O)c1)OC(=O)/C=C/c1ccc(O)c(O)c1 | 80.7
O=C(/C=C/c1ccc(O)c(O)c1)N[C@H](Cc1ccc(O)c(O)c1)C(=O)O | 10.3
COC(=O)[C@@H](Cc1ccc(OC)c(OC)c1)NC(=O)/C=C/c1ccc(O)c(O)c1 | 9.4
O=C(CCc1ccc(O)c(O)c1)O[C@H](Cc1ccc(O)c(O)c1)C(=O)O | 7.6
O=C(/C=C/c1ccc(O)c(O)c1)O[C@H](Cc1ccc(O)c(O)c1)C(=O)O [ROSMARINIC ACID] | 40.4
COC(=O)[C@@H](Cc1ccc(O)c(O)c1)NC(=O)CCc1ccc(O)c(O)c1 | 7.5
O=C(/C=C/c1ccc(O)c(O)c1)N[C@@H](Cc1ccc(O)c(O)c1)C(=O)O | 11
COC(=O)[C@@H](Cc1ccc(O)c(O)c1)NC(=O)Cc1ccc(O)c(O)c1 | 23
NC(Cc1ccc(O)c(O)c1)C(=O)O (racemic) | 0.6
COC(=O)[C@@H](Cc1ccc(O)c(O)c1)NC(=O)c1ccc(O)c(O)c1 | 0.4
CC(C)OC(=O)[C@@H](Cc1ccc(O)c(O)c1)OC(=O)/C=C/c1ccc(O)c(O)c1 | 86.1
COC(=O)[C@@H](Cc1ccc(O)c(O)c1)OC(=O)/C=C/c1ccc(O)c(O)c1 [METHYL ROSMARINATE] | 54.7

test system: Jurkat; assay: Inhibition of Jurkat cell activation assessed as blocking of T-cell antigen receptor-induced IL-2 expression at 30 uM by luciferase assay; assay type: functional; details: Homo sapiens; how it was run: as §1

Structure (SMILES) | inhibition at 30 µM [%] | Activity
O=C(/C=C/c1ccc(O)c(O)c1)O[C@H](Cc1ccc(O)c(O)c1)C(=O)O [ROSMARINIC ACID] | 50 | 
COC(=O)[C@@H](Cc1ccc(O)c(O)c1)OC(=O)/C=C/c1ccc(O)c(O)c1 [METHYL ROSMARINATE] |  | Active
